Measurements from ChEMBL document CHEMBL1135917, “Human somatostatin receptor specificity of backbone-cyclic analogues containing novel sulfur building units” (J Med Chem, 2002).
*1 amine or outer side, *2 acyl side, *3 side chain or, on linkers, in order; H or OH if unused. Where a SMILES comes first, the peptide text is derived from it. Bridges are numbered along the chain shown (N, C = ends). [ ]: non-standard residue; d: D form. N(2-mercaptoethyl)Gly = O=C(CN(CCS[*:3])[*:1])[*:2]

Assays:
[1] = molecular target: Somatostatin receptor type 2 (Homo sapiens, UniProt P30874); experiment: Binding affinity of human Somatostatin receptor type 2 (hsst2) by the displacement of [125I]- Tyr11 somatostatin-14 in CHO-K1 cells; assay type: cell-based
Sequence of Somatostatin receptor type 2 (P30874 whole entry): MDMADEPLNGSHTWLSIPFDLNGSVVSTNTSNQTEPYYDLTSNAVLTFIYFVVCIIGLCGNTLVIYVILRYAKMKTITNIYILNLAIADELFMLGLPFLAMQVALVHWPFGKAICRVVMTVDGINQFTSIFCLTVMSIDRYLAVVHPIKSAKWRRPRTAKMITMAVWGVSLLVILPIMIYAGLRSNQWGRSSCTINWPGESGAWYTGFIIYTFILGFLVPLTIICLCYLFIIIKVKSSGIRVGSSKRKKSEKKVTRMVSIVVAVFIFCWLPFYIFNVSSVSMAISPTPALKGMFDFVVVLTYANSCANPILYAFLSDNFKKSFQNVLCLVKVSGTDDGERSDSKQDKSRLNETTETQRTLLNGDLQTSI
Summary of the method: (§1)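 Membranes from CHO-K1 cells stably expressing each cloned human receptor, prepared in 50 mM Tris-HCl pH 7.8 with EGTA, MgCl2 and protease inhibitors. Membranes (0.2 or 0.4 mg/mL protein, receptor-dependent) incubated with 125I-Tyr11 somatostatin-14 for 45 min at room temperature. Nonspecific binding taken with […] somatostatin. Bound ligand separated by GF/C filtration and counted. Triplicate wells, at least two experiments. IC50 taken from inhibition curves, mean ± SEM.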

[2] = molecular target: Somatostatin receptor type 1 (Homo sapiens, UniProt P30872); experiment: Binding affinity of human Somatostatin receptor type 1 (hsst1) by the displacement of [125I]- Tyr11 somatostatin-14 in CHO-K1 cells.; assay type: cell-based; summary of the method: as §1
Sequence of Somatostatin receptor type 1 (P30872 whole entry): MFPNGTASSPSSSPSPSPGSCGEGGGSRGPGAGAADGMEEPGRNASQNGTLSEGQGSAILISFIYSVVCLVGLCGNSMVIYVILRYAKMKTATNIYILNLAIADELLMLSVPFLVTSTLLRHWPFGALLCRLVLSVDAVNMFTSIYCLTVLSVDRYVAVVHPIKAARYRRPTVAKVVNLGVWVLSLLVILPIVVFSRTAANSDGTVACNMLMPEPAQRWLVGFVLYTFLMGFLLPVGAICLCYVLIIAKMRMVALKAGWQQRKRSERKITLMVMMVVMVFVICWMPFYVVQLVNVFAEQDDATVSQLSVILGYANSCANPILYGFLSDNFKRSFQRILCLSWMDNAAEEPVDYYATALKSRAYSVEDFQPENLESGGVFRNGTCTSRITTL

[3] = molecular target: Somatostatin receptor type 5 (Homo sapiens, UniProt P35346); experiment: Binding affinity of human Somatostatin receptor type 5 (hsst5) by the displacement of [125I]- Tyr11 somatostatin-14 in CHO-K1 cells; assay type: cell-based; summary of the method: as §1
Sequence of Somatostatin receptor type 5 (P35346 whole entry): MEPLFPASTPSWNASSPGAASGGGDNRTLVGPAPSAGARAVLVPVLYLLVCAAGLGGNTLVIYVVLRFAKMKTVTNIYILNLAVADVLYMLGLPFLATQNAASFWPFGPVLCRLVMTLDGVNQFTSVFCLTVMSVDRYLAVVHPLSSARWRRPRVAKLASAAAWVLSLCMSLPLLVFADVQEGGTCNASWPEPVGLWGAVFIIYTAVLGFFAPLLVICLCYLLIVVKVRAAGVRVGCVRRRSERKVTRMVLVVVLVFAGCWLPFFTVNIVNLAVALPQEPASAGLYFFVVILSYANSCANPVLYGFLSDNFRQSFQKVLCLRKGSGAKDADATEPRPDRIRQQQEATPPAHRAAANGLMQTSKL

[4] = molecular target: Somatostatin receptor type 3 (Homo sapiens, UniProt P32745); experiment: Binding affinity of human Somatostatin receptor type 3 (hsst3) by the displacement of [125I]- Tyr11 somatostatin-14 in CHO-K1 cells; assay type: cell-based; summary of the method: as §1
Sequence of Somatostatin receptor type 3 (P32745 whole entry): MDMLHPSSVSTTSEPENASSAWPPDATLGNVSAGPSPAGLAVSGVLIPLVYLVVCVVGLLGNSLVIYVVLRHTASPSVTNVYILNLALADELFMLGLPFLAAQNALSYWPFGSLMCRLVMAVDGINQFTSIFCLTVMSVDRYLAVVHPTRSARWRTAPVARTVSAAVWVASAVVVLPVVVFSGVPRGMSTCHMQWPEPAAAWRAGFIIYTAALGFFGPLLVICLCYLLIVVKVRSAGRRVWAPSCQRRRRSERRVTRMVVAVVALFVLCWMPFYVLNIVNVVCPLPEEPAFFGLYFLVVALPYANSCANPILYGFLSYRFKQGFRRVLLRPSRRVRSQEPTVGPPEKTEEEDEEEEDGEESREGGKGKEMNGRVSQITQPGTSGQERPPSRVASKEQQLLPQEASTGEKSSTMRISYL

[5] = molecular target: Somatostatin receptor type 4 (Homo sapiens, UniProt P31391); experiment: Binding affinity of human Somatostatin receptor type 4 (hsst4) by the displacement of [125I]- Tyr11 somatostatin-14 in CHO-K1 cells; assay type: cell-based; summary of the method: as §1
Sequence of Somatostatin receptor type 4 (P31391 whole entry): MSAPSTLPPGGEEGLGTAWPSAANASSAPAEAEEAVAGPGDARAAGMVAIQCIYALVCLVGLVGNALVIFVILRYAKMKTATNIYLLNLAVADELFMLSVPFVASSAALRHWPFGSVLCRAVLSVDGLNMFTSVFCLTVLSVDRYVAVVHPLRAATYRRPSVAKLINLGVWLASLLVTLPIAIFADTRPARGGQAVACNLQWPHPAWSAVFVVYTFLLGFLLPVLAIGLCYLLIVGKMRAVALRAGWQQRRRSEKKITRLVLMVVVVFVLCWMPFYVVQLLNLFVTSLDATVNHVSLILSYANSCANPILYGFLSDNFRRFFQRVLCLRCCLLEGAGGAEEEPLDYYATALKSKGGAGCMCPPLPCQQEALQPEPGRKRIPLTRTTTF

[6] = Half life in renal homogenate; assay type: ADME, tissue-based
Summary of the method: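 Peptides at 0.4 mg/mL final were incubated in rat renal homogenate at 37 °C for up to 4 h. Samples were taken at several time points. The fraction of intact peptide was measured by HPLC from the loss of major-peak area.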

Row | Structure (SMILES) | IC50 ([1]; cho-k1) [nM] | IC50 ([2]; cho-k1) [nM] | IC50 ([3]; cho-k1) [nM] | IC50 ([4]; cho-k1) [nM] | IC50 ([5]; cho-k1) [nM] | half-life [6] [h] | IC50 [1] [nM] | IC50 [2] [nM] | IC50 [3] [nM] | IC50 [4] [nM] | IC50 [5] [nM]
1 | C[C@@H](O)[C@@H]1NC(=O)[C@@H](CCCCN)NC(=O)[C@@H](Cc2c[nH]c3ccccc23)NC(=O)[C@@H](Cc2c[nH]c3ccccc23)NC(=O)[C@H](Cc2ccccc2)NC(=O)C(NC(=O)[C@@H](N)Cc2ccccc2)CSSCCN(CC(N)=O)C(=O)[C@@H](Cc2ccccc2)NC1=O (stereo not given in full) | 12.8 | > 1000 | 4.5 | > 100 | 35.9 |  |  |  |  |  | 
2 | C[C@@H](O)[C@@H]1NC(=O)[C@H](CCCCN)NC(=O)[C@@H](Cc2c[nH]c3ccccc23)NC(=O)[C@H](Cc2c[nH]c3ccccc23)NC(=O)[C@H](Cc2ccccc2)NC(=O)CSSCCN(CC(N)=O)C(=O)[C@H](Cc2ccccc2)NC1=O |  |  |  |  |  |  | 28.7 | > 1000 |  | 15.6 | > 100
3 | C[C@@H](O)[C@@H]1NC(=O)[C@H](CCCCN)NC(=O)[C@@H](Cc2c[nH]c3ccccc23)NC(=O)[C@H](Cc2c[nH]c3ccccc23)NC(=O)[C@H](Cc2ccccc2)NC(=O)CCCNC(=O)CCCN(CC(N)=O)C(=O)[C@H](Cc2ccccc2)NC1=O |  |  |  |  |  |  | 3 | > 1000 | 1 | > 100 | 7

Second part, the compound after the results:

Row | IC50 ([1]; cho-k1) [nM] | IC50 ([2]; cho-k1) [nM] | IC50 ([3]; cho-k1) [nM] | IC50 ([4]; cho-k1) [nM] | IC50 ([5]; cho-k1) [nM] | half-life [6] [h] | IC50 [1] [nM] | IC50 [2] [nM] | IC50 [3] [nM] | IC50 [4] [nM] | IC50 [5] [nM] | Structure (SMILES)
4 |  |  |  |  |  | 3 | 5.2 | > 1000 | 1.2 | 40.7 | 41.1 | C[C@@H](O)[C@@H]1NC(=O)[C@H](CCCCN)NC(=O)[C@@H](Cc2c[nH]c3ccccc23)NC(=O)[C@H](Cc2c[nH]c3ccccc23)NC(=O)[C@H](Cc2ccccc2)NC(=O)[C@@H](N)CSSCCN(CC(N)=O)C(=O)[C@H](Cc2ccccc2)NC1=O (H-CFW[dW]KTF[N(2-mercaptoethyl)Gly]-NH2; disulfide 1-8)
5 |  |  |  |  |  |  | 1.3 | > 1000 | 2.8 | > 100 | > 100 | C[C@@H](O)[C@@H]1NC(=O)[C@H](CCCCN)NC(=O)[C@@H](Cc2c[nH]c3ccccc23)NC(=O)[C@H](Cc2c[nH]c3ccccc23)NC(=O)[C@H](Cc2ccccc2)NC(=O)CCSSCCN(CC(N)=O)C(=O)[C@H](Cc2ccccc2)NC1=O
6 | 2.5 | > 1000 | 18.2 | > 100 | > 100 |  |  |  |  |  |  | C[C@@H](O)[C@@H]1NC(=O)[C@@H](CCCCN)NC(=O)[C@@H](Cc2c[nH]c3ccccc23)NC(=O)[C@@H](Cc2c[nH]c3ccccc23)NC(=O)[C@H](Cc2ccccc2)NC(=O)CN(C(=O)[C@@H](N)Cc2ccccc2)CCSSCCN(CC(N)=O)C(=O)[C@@H](Cc2ccccc2)NC1=O
7 |  |  |  |  |  |  | 4.1 | > 1000 | 7.8 | > 100 | 49.5 | C[C@@H](O)[C@@H]1NC(=O)[C@H](CCCCN)NC(=O)[C@@H](Cc2c[nH]c3ccccc23)NC(=O)[C@H](Cc2c[nH]c3ccccc23)NC(=O)[C@H](Cc2ccccc2)NC(=O)CNCCSSCCN(CC(N)=O)C(=O)[C@H](Cc2ccccc2)NC1=O
